In ChEMBL document CHEMBL1146654, “3-(7-Azaindolyl)-4-arylmaleimides as potent, selective inhibitors of glycogen synthase kinase-3” (Bioorg Med Chem Lett, 2004):

How the values were obtained:
[1] = target: Tyrosine-protein kinase SYK (Homo sapiens) (UniProt P43405); experiment: Inhibition of Syk protein tyrosine kinase; parameters: scale not given: the % may be the effect or the level left
[2] = target: MAP kinase-activated protein kinase 2 (Homo sapiens) (UniProt P49137); experiment: Inhibition of MAP kinase-activated protein kinase 2; parameters: scale not given: the % may be the effect or the level left
[3] = tested on: Casein kinase I (Saccharomyces cerevisiae); experiment: Inhibition of Casein kinase I; parameters: scale not given: the % may be the effect or the level left
[4] = target: T1, 3-phosphoinositide-dependent protein kinase 1 (Homo sapiens) (UniProt O15530); experiment: (§1) Inhibition of PDK1; parameters: scale not given: the % may be the effect or the level left
T1 sequence (whole entry): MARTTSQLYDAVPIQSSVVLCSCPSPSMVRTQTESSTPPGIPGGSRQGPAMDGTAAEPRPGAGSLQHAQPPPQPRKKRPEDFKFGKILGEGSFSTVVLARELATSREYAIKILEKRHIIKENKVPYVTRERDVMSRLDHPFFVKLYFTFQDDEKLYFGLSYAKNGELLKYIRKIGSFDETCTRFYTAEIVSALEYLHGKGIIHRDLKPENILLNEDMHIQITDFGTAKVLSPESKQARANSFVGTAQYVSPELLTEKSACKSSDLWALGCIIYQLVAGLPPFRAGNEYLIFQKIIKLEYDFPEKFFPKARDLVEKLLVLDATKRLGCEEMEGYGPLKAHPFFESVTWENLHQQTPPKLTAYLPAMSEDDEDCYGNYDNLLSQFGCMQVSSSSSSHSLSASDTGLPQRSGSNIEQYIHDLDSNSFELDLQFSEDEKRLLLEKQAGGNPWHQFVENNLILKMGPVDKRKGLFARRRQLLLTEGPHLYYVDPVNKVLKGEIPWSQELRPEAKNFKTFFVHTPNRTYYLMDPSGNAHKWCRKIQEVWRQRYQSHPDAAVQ

[5] = target: Tyrosine-protein kinase Yes (Homo sapiens) (UniProt P07947); experiment: Inhibition of Yes tyrosine kinase; parameters: scale not given: the % may be the effect or the level left
[6] = target: Serine/threonine-protein kinase N2 (Homo sapiens) (UniProt Q16513); experiment: Inhibition of compound PRK2; parameters: scale not given: the % may be the effect or the level left
[7] = target: Serine/threonine-protein kinase Chk2 (Homo sapiens) (UniProt O96017); experiment: Inhibition of Serine/threonine-protein kinase Chk2; parameters: scale not given: the % may be the effect or the level left
Rattus norvegicus = species: Rattus norvegicus; experiment: Inhibition of AMP-activated Protein Kinase; parameters: scale not given: the % may be the effect or the level left
[8] = target: Glycogen synthase kinase-3 beta (Homo sapiens, UniProt P49841); experiment: Effective concentration of compound against glycogen synthase kinase-3 in HEK293 cells; format: functional, cell-based
Procedure, shortened: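 HEK293 cells exposed to compound; glycogen synthase activity then measured in cell extracts as ¹⁴C-UDP glucose incorporation into glycogen. EC₅₀ averaged from triplicate determinations.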

Homo sapiens = species: Homo sapiens; experiment: Inhibition of PKA; parameters: scale not given: the % may be the effect or the level left
[9] = target: Protein kinase C alpha type (Homo sapiens, UniProt P17252); experiment: Inhibition of PKCalpha; parameters: scale not given: the % may be the effect or the level left
[10] = target: Cyclin-dependent kinase 2/cyclin A (Homo sapiens) (UniProt P24941+P20248+P78396); experiment: Inhibition of Cyclin-dependent kinase 2-cyclin A; format: protein-complex assay; parameters: scale not given: the % may be the effect or the level left
[11] = target: Insulin-like growth factor 1 receptor (Homo sapiens) (UniProt P08069); experiment: Inhibition of insulin-like growth factor I receptor; parameters: scale not given: the % may be the effect or the level left
[12] = target: T2, Protein kinase C beta type (Homo sapiens, UniProt P05771); experiment: Inhibition of protein kinase C-betaII at 10 uM
[13] = target: T3, Inhibitor of nuclear factor kappa-B kinase subunit alpha (Homo sapiens) (UniProt O15111); experiment: Inhibition of I kappa-B kinase alpha; parameters: scale not given: the % may be the effect or the level left
T3 sequence (whole entry): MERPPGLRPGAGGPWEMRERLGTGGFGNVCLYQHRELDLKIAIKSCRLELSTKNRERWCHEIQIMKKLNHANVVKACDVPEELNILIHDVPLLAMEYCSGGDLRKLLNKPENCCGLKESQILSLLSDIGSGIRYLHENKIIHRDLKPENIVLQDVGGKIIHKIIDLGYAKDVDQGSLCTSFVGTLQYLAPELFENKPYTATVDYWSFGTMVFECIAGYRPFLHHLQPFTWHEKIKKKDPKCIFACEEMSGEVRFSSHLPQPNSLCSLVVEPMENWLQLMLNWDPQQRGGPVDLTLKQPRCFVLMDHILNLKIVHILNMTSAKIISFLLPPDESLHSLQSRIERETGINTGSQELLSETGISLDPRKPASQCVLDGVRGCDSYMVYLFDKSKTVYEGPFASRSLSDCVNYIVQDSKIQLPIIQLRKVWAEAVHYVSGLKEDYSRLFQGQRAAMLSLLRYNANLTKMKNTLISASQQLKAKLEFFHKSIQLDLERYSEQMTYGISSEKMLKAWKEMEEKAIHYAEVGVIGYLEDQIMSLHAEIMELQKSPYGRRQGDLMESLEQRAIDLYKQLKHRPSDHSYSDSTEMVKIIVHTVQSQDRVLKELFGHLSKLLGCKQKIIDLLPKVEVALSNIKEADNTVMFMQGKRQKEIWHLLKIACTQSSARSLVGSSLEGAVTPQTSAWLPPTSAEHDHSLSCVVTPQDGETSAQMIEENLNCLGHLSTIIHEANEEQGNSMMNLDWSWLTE

[14] = target: T4, Ribosomal protein S6 kinase alpha-5 (Homo sapiens, UniProt O75582); experiment: (§2) Inhibition of MSK-1 kinase
[15] = target: T5, MAP kinase-activated protein kinase 5 (Homo sapiens) (UniProt Q8IW41); experiment: Inhibition of PRAK, MAPK5; parameters: scale not given: the % may be the effect or the level left
T5 sequence (whole entry): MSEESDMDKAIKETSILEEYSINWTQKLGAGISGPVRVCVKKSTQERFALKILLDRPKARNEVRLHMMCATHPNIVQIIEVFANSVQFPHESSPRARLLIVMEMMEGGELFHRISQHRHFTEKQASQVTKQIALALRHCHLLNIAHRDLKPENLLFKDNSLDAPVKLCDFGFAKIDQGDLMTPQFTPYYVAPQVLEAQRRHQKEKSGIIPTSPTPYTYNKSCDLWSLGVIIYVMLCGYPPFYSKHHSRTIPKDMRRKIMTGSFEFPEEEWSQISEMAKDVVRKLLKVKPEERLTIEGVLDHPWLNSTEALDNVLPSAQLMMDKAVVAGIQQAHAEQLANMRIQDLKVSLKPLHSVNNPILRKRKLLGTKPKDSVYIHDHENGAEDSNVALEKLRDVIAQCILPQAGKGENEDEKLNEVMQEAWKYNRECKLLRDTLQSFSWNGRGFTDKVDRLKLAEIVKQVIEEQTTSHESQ

[16] = target: Tyrosine-protein kinase Lyn (Homo sapiens, UniProt P07948); experiment: Inhibition of Protein tyrosine kinase Lyn
[17] = target: Ribosomal protein S6 kinase alpha-3 (Homo sapiens, UniProt P51812); experiment: Inhibition of Ribosomal S6 kinase 3
[18] = target: 3-phosphoinositide-dependent protein kinase 1 (Homo sapiens, UniProt O15530); experiment: as §1
[19] = target: T2, Protein kinase C beta type; experiment: Inhibitory concentration against human protein kinase C-betaII using histone as substrate
[20] = target: T4, Ribosomal protein S6 kinase alpha-5; experiment: as §2; parameters: scale not given: the % may be the effect or the level left

Serine/threonine-protein kinase Chk2 (Homo sapiens), sequence (O96017 whole entry): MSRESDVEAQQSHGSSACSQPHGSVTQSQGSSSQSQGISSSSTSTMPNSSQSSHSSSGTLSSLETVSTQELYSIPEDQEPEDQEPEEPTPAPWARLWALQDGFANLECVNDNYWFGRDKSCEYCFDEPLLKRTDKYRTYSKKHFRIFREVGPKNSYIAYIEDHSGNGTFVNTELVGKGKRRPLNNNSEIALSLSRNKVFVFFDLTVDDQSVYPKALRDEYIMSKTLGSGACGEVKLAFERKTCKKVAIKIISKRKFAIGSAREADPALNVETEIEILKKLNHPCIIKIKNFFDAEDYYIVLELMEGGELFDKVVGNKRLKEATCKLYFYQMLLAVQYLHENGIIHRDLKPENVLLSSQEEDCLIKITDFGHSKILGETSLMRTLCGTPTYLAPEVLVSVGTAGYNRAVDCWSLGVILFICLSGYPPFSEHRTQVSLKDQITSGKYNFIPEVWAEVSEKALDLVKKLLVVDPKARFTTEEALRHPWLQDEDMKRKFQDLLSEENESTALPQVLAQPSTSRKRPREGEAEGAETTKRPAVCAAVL
Tyrosine-protein kinase Yes (Homo sapiens), sequence (P07947 2-543 limits assumed): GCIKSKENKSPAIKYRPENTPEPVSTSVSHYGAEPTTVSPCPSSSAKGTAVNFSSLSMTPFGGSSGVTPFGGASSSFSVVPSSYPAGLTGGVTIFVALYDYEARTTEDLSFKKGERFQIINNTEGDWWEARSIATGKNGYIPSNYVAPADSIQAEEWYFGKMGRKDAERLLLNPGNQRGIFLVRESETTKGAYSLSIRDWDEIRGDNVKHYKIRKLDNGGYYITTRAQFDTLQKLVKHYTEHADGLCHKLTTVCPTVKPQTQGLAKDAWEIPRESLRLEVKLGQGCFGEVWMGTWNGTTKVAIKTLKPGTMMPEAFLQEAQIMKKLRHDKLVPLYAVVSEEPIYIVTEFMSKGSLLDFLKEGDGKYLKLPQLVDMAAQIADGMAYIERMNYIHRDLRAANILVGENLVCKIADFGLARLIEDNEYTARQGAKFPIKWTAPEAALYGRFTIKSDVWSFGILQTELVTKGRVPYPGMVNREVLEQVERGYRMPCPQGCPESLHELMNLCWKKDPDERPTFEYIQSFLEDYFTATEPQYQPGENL
Serine/threonine-protein kinase N2 (Homo sapiens), sequence (Q16513 whole entry, looked up): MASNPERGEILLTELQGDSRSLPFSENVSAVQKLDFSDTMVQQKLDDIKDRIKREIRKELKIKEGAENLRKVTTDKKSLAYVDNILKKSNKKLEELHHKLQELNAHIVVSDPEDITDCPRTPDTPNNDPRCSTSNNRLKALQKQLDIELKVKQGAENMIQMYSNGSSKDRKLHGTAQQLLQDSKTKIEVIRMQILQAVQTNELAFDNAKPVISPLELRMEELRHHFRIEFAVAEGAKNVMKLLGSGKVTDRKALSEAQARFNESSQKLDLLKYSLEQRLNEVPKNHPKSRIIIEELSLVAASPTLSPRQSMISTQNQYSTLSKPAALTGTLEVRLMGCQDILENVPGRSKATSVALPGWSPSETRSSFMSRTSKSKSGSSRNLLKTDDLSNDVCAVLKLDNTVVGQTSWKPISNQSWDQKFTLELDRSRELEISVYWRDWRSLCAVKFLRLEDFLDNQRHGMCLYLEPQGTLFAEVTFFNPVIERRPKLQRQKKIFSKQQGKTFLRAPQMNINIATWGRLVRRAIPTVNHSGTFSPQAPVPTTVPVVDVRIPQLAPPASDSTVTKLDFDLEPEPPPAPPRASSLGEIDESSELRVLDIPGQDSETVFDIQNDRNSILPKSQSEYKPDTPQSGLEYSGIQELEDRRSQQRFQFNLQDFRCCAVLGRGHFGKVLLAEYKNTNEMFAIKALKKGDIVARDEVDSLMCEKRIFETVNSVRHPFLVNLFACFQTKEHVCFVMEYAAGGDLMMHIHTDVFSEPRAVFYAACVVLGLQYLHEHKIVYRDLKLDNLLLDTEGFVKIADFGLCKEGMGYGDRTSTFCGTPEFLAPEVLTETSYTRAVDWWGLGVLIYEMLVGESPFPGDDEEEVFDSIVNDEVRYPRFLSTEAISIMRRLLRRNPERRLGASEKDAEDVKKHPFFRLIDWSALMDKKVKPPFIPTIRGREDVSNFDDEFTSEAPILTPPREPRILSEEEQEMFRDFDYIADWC
Insulin-like growth factor 1 receptor (Homo sapiens), sequence (P08069 31-736 limits assumed): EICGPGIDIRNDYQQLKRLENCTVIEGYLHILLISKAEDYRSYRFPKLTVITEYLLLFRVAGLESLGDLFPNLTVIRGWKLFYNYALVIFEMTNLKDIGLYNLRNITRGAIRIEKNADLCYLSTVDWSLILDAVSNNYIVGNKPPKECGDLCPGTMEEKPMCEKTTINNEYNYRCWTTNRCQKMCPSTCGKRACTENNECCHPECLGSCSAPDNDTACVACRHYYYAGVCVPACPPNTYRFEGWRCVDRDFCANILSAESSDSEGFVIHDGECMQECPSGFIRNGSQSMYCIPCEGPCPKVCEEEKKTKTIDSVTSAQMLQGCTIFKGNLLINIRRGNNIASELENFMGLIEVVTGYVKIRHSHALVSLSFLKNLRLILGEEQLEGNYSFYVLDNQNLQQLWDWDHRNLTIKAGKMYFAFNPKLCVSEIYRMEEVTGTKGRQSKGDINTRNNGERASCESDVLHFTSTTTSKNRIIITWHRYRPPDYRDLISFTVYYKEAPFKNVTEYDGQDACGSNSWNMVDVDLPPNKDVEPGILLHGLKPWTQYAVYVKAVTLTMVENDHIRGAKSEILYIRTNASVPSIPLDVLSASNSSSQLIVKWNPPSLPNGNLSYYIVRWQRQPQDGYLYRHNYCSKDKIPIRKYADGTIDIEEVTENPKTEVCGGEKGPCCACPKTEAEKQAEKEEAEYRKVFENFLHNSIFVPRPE
Insulin-like growth factor 1 receptor (Homo sapiens), sequence (P08069 741-1367 limits assumed): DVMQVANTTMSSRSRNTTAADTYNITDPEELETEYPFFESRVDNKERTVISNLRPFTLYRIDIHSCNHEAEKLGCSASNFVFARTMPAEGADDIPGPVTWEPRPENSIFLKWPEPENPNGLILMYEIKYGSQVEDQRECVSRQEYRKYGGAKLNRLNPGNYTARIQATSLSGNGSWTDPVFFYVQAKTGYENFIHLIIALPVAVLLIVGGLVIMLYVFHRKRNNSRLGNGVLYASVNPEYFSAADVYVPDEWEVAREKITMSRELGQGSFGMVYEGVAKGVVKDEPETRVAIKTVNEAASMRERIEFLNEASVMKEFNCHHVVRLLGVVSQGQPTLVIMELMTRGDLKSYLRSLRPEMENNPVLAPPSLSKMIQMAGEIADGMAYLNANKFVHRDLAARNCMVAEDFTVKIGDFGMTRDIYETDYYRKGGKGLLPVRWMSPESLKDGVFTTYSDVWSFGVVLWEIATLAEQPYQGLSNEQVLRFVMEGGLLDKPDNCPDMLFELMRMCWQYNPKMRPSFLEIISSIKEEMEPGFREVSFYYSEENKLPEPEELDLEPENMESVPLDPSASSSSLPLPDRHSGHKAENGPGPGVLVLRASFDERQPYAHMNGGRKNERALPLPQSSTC
MAP kinase-activated protein kinase 2 (Homo sapiens), sequence (P49137 whole entry, looked up): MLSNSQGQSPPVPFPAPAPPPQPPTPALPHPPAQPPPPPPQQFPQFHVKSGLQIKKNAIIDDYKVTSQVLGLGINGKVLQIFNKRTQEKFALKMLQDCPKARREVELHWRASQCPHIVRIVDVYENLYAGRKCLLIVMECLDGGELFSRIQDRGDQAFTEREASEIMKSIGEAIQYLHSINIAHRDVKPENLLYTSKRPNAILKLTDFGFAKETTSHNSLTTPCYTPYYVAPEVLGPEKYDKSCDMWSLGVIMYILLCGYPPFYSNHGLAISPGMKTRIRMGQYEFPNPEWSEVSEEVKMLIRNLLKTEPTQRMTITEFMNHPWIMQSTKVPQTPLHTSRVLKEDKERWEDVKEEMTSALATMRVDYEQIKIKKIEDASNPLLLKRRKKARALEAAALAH
Glycogen synthase kinase-3 beta, sequence (P49841 whole entry): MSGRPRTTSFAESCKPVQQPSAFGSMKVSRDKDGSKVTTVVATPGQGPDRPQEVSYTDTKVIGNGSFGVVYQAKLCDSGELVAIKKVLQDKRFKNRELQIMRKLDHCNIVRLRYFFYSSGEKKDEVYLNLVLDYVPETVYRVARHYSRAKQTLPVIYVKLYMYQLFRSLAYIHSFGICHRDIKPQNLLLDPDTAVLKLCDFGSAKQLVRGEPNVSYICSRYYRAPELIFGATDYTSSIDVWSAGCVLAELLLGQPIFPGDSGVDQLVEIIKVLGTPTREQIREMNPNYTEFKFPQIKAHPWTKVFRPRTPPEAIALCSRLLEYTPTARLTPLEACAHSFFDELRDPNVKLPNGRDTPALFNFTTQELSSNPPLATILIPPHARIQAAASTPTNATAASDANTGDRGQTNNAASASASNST

Row | Compound | Activity [1] | Activity [2] | Activity [4] | Activity [5] | Activity [6] | Activity [7] | Activity (Rattus norvegicus) | EC50 [8] | Activity (Homo sapiens) | Activity [9] | Activity [10] | Activity [11] | Activity [13] | Activity [15] | IC50 [17] | IC50 [19] | Activity [20] | other results
1 | O=C1NC(=O)C(c2cn(CCCO)c3ncccc23)=C1c1ncc(C(F)(F)F)cc1Cl | 76% | 85% | 79% | 93% | 71% | 92% | 74% | 0.62 µM | 87% | 70% | 25% | 78% | 76% | 59% |  |  |  | Activity [3]: 66%; inhibition [12]: < 50%; IC50 [14]: > 10 µM
2 | COc1ccccc1C1=C(c2cn(CCCNC(=O)OC(C)(C)C)c3ncccc23)C(=O)NC1=O | 88% |  | 20% | 42% | 68% | 49% | 64% | 0.04 µM | 95% | 38% | 2% | 86% | 89% | 57% | 0.64 µM | 2.26 µM | 61% | IC50 [16]: 1.8 µM; IC50 [18]: 0.57 µM
3 | COCCCn1cc(C2=C(c3ccccc3O)C(=O)NC2=O)c2cccnc21 | 86% | 97% | 78% | 89% | 76% | 75% | 68% |  | 92% | 46% | 9% | 80% | 83% | 82% | 2 µM | 4.36 µM | 57% | 
